# Bioassay records: PubChem, Broad Institute
# GASC1 inh: inhibitors of GASC-1 (KDM4C) histone demethylase, primary screen, biochemical, single concentration HTS; GST-KDM4C 2-372, H3K9me3 peptide, LANCE TR-FRET; 0.15% of 96,000 active; inhibition, % at 12.5 µM; Lysine-specific demethylase 4C (Homo sapiens), Q9H3R0;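 active = mean replicate inhibition above about 25%, with at least 55% of replicates also reaching it, limit read from the data, passing the limit was not always enough; inconclusive = only one of those two conditions met; inactive = neither condition met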
#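 Assay system: GST-GASC-1 enzyme fragment 2-372 | Amount: 10 nM enzyme | Medium: HEPES buffer, pH 7.5, plus ascorbate | Reagent: H3K9me3 peptide substrate, Fe(II), 2-oxoglutarate | Doses: Single-point compound screen | Incubation: 30 min demethylation and 1 h detection at room temperature | Measured by: LANCE TR-FRET, excitation 340 nm, emissions 618 and 671 nm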
# Pf Dd2 inh: P. falciparum Dd2 growth inhibitors, primary screen, SYBR Green fluorescence, single dose replicates; 72 h; stronger effect = lower value; activity change, % at 10 µM; 2.3% of 94,000 active; AID 1159554, 2015; in the data active = activity change below about -80%; inconclusive = no clear call, values can overlap the other calls
# IDH1 mut inh: inhibitors of IDH1 R132H reductase, primary screen, biochemical, plate reader, single point | 0.18% of 70,000 active | inhibition, % at 10 µM | diaphorase/resazurin fluorescence, 60 min | Isocitrate dehydrogenase [NADP] cytoplasmic (Homo sapiens), O75874; in the data active = inhibition above about 34%; inconclusive = no clear call, values can overlap the other calls; inactive = below about 11%
# Target sequence (O75874 whole entry R132H): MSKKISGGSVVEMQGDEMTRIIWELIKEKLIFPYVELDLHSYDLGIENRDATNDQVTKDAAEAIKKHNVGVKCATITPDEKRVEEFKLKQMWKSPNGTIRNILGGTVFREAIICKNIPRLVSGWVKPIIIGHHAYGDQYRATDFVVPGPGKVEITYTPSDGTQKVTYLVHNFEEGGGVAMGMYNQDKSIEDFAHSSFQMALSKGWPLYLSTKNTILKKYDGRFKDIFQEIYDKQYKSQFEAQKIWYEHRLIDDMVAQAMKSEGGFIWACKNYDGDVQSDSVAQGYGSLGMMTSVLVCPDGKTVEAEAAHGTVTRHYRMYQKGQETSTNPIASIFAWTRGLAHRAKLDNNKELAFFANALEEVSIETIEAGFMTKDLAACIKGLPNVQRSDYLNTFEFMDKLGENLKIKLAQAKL
# A number is an active result; 0 = inactive; ? = inconclusive; - = no result shown; ! = not confirmed by another sample. The entries come from a sample that favours hits as a whole.
SMILES,GASC1 inh,Pf Dd2 inh,IDH1 mut inh
CCCC#Cc1ccc2c(c1)O[C@@H](CN(C)Cc1cccnc1)[C@@H](C)CN([C@@H](C)CO)S2(=O)=O,0,0,53
COc1ccc(NC(=O)N(C)C[C@@H]2Oc3cc(-c4ccncc4)ccc3S(=O)(=O)N([C@H](C)CO)C[C@@H]2C)cc1,36.9,0,71.3
Cc1noc(C)c1NC(=O)Nc1ccc2c(c1)C(=O)N([C@H](C)CO)C[C@H](C)[C@@H](CN(C)Cc1ccc(Cl)c(Cl)c1)OCCCC[C@H](C)O2,0,0,-
O=C(C[C@H]1C=C[C@H](NC(=O)C2CC2)[C@@H](CO)O1)NCc1ccccc1Cl,0,0,0
C[C@@H]1CN([C@@H](C)CO)C(=O)c2c(c3ccccc3n2C)-c2ccccc2CO[C@@H]1CN(C)S(=O)(=O)c1ccccc1F,0,0,0
C[C@H](CO)N1C[C@H](C)[C@H](CN(C)S(=O)(=O)c2ccc(F)cc2)Oc2ccc(NS(=O)(=O)c3ccc(Cl)cc3)cc2C1=O,0,-92.8,-
O=C(C[C@H]1C[C@@H]2c3cc(NC(=O)Nc4ccccc4)ccc3O[C@@H]2[C@H](CO)O1)NCc1ccccc1,0,-88,0
Cc1noc(C)c1NC(=O)Nc1ccc2c(c1)C(=O)N([C@@H](C)CO)C[C@@H](C)[C@@H](CN(C)Cc1ccc3c(c1)OCO3)OCCCC[C@H](C)O2,0,0,-
Cc1ccc(-c2ccccc2[C@@H]2[C@@H](CO)N(C(=O)NC3CCCC3)[C@H]2C#N)cc1,0,0,-
C[C@H](CO)N1C[C@H](C)[C@H](CN(C)Cc2ccc(Cl)c(Cl)c2)OCc2cn(nn2)CCCC1=O,0,0,0
COc1ccc(NC(=O)Nc2ccc3c(c2)[C@@H]2C[C@@H](CC(=O)N[C@@H](C)c4ccccc4)O[C@@H](CO)[C@@H]2O3)cc1,0,0,0
CC(C)C#Cc1ccc2c(c1)O[C@@H](CN(C)C(=O)C1CCCCC1)[C@H](C)CN([C@H](C)CO)S2(=O)=O,0,-83,-
COCCNC(=O)C[C@@H]1C[C@H]2c3cc(NC(=O)CN(C)C)ccc3O[C@H]2[C@H](CO)O1,0,0,0
CO[C@@H]1CN(C)C(=O)c2ccc(NC(=O)Nc3cccc(F)c3)cc2OC[C@H](C)NC[C@@H]1C,0,0,0
OC[C@@H]1[C@@H](c2ccccc2)C2(CN(CC3CCOCC3)C2)N1Cc1nccs1,0,0,-
COc1cccc(S(=O)(=O)N(C)C[C@@H]2OCc3ccccc3-c3c(n(C)c4ccccc34)C(=O)N([C@@H](C)CO)C[C@H]2C)c1,0,0,-
CCCNC(=O)[C@@H]1[C@@H](CO)[C@@H]2Cn3c(ccc(C4=CCCC4)c3=O)[C@@H]2N1C(=O)CC1CC1,0,-,-
COc1ccccc1C(=O)Nc1ccc2c(c1)OC[C@H](C)N(C)C[C@H](C)[C@H](OC)CN(C)C2=O,0,0,0
O=C([C@@H]1[C@@H](CO)[C@@H]2Cn3c(cccc3=O)[C@@H]2N1Cc1ccccc1Cl)N1CCCCC1,0,-,-
C[C@@H]1CCCCO[C@@H](CN(C)S(=O)(=O)c2ccccc2)[C@@H](C)CN([C@@H](C)CO)C(=O)c2cc(NC(=O)Nc3ccc(F)cc3)ccc2O1,0,-81,0
CCCC(=O)Nc1ccc2c(c1)OC[C@H](C)N(Cc1ccc(F)cc1)C[C@@H](C)[C@H](OC)CN(C)C2=O,0,0,0
COc1ccccc1CNC(=O)C[C@H]1C[C@H]2c3cc(NC(=O)Cc4ccncc4)ccc3O[C@H]2[C@H](CO)O1,0,-87,0
C[C@@H]1CCCCO[C@H](CN(C)C(=O)Nc2cccc3ccccc23)[C@H](C)CN([C@H](C)CO)C(=O)c2cc(NS(=O)(=O)c3ccc(F)cc3)ccc2O1,0,-84,-
CC(C)C#Cc1ccc2c(c1)O[C@@H](CN(C)C(=O)C1CCC1)[C@@H](C)CN([C@H](C)CO)S2(=O)=O,0,0,-
COc1ccc2c3c([nH]c2c1)[C@H](CO)N(Cc1ccc(F)cc1)CC31CCN(C(C)=O)CC1,0,-88.9,-
SMILES,GASC1 inh,Pf Dd2 inh,IDH1 mut inh
COc1ccc2c3c([nH]c2c1)[C@@H](CO)N(C(=O)Nc1ccc(F)cc1)CC31CN(Cc2nccs2)C1,0,0,-
COc1ccc2c3c([nH]c2c1)[C@@H](CO)N(Cc1ccccc1)CC31CCN(C(C)=O)CC1,-,0,-
COc1ccccc1S(=O)(=O)N(C)C[C@@H]1OCc2ccccc2-c2c(n(C)c3ccccc23)C(=O)N([C@H](C)CO)C[C@H]1C,0,0,0
CC(C)C#Cc1ccc2c(c1)O[C@@H](CN(C)C(=O)C1CCCCC1)[C@@H](C)CN([C@H](C)CO)S2(=O)=O,0,0,0
COc1ccc(S(=O)(=O)N(C)C[C@H]2OCc3ccccc3-c3c(n(C)c4ccccc34)C(=O)N([C@@H](C)CO)C[C@@H]2C)cc1,0,-86,-
COc1ccc(S(=O)(=O)N(C)C[C@H]2OCCCC[C@@H](C)Oc3ccc(N(C)C)cc3C(=O)N([C@H](C)CO)C[C@@H]2C)cc1,0,-83.2!,-
C[C@@H]1CN([C@H](C)CO)C(=O)Cc2cc(NC(=O)Cn3cnnn3)ccc2O[C@@H]1CN(C)Cc1ccccc1,0,0,0
C[C@@H]1CN([C@@H](C)CO)C(=O)Cc2cc(NC(=O)Cn3cnnn3)ccc2O[C@H]1CN(C)Cc1ccncc1,0,0,0
CCC(=O)Nc1ccc2c(c1)C(=O)N(C)C[C@H](OC)[C@H](C)CN(Cc1ccccc1OC)[C@H](C)CO2,0,-,0
O=C(C[C@H]1CC[C@H]2[C@@H](COC[C@H](O)CN2S(=O)(=O)c2ccc(F)cc2)O1)N[C@H]1CCN(Cc2ccccc2)C1,0,0,-
COc1ccc(NC(=O)Nc2ccc3c(c2)CC(=O)N([C@@H](C)CO)C[C@H](C)[C@@H](CN(C)C(=O)Nc2ccc(F)cc2)O3)cc1,0,-85.5,0
COc1ccccc1S(=O)(=O)N[C@H]1CC[C@@H](CCn2cc(C3CCCC3)nn2)O[C@@H]1CO,0,-92.7,-
Cc1noc(C)c1S(=O)(=O)Nc1ccc2c(c1)C(=O)N([C@H](C)CO)C[C@@H](C)[C@H](CN(C)Cc1ccc(Cl)c(Cl)c1)O2,0,0,0
C[C@H]1CCCCO[C@H](CN(C)S(=O)(=O)c2cccs2)[C@@H](C)CN([C@@H](C)CO)C(=O)c2cc(NS(=O)(=O)c3ccccc3)ccc2O1,0,0,-
CCCN(C)C[C@@H]1OCCCC[C@@H](C)Oc2ccc(NC(=O)C3CCCCC3)cc2C(=O)N([C@@H](C)CO)C[C@@H]1C,0,0,0
COc1ccccc1S(=O)(=O)N[C@H]1CC[C@H](CCNC(=O)C2CCCCC2)O[C@@H]1CO,0,0,0
COc1ccc2c3c([nH]c2c1)[C@@H](CO)NCC31CCN(C(=O)C2CCOCC2)CC1,0,-82.1,-
CS(=O)(=O)N1[C@H](C#N)[C@H](c2ccccc2-c2ccc(F)cc2)[C@H]1CO,0,-86,-
